Laboratory results reported in article PMC9290503 (British Journal of Clinical Pharmacology, 2021).

Columns and labels:
[1] = Study 1003 SRD cohort plasma pharmacokinetics; format: in vivo, human; conditions: fasted
Outline: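 Healthy women received a single oral 120 mg dose, then 160 mg after a washout of at least 14 days (placebo-controlled). Plasma was sampled pre-dose and at 0.25–72 h. Free base was measured by validated UPLC–MS/MS after protein precipitation (calibration 0.5–1000 ng mL−1). Noncompartmental parameters used actual sampling times, with values below LLOQ set to zero.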

[2] = Study 1003 MRD cohorts urine pharmacokinetics; format: in vivo, human; conditions: for Aet, mean (CV%) / CLR, mean (CV%) / fe,t, mean (CV%): urine, non‐Japanese
Outline: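 Urine was collected pre-dose and over 0–6, 6–12 and 12–24 h on Days 1 and 10 of once-daily oral dosing. Free base was measured by validated UPLC–MS/MS after protein precipitation (calibration 1–2000 ng mL−1; LLOQ 1 ng mL−1). Noncompartmental analysis used nominal intervals; values below LLOQ were treated as zero.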

[3] = Safety and tolerability, Study 1001; format: in vivo, human
Outline: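 Double-blind, placebo-controlled single oral doses (5–60 mg) in healthy adults aged 18–55, given after at least 10 h fasting, with sentinel dosing in the first cohort. Monitored AEs, physical and neurological exams, vital signs, flagged clinical labs and 12-lead ECG. TEAEs counted from first dose to 30 days after. Semen analysis and serum FSH, LH, testosterone and inhibin B were taken at baseline and one or two spermatogenic cycles post-dose. Follow-up to day 60 (±2).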

[4] = Study 1003 CSF pharmacokinetics at steady state; format: in vivo, human; conditions: 60 mg q.d.
[5] = preliminary toxicology studies in animals; no reference given; cited from earlier work
[6] = Study 1001 single-rising-dose plasma pharmacokinetics; format: in vivo, human; conditions: for AUC0–24, mean (CV%) / AUC0–∞, mean (CV%) / t max, median (range) / t ½z, mean (CV%): plasma, Study 1001
[7] = after multiple dosing (20–160 mg)

Q: With `Cl.O=C(NC1CCOCC1)c1csc([C@@H]2C[C@H]2NCC2CC2)c1` [TAK‐418] as the molecule, how does the “AUC0–24, mean (CV%)” value ([1]; single oral dose 120 mg) read?
A: The value was 3737.2 (19.9) h*ng mL^−1.

Q: What about the “AUC0–∞, mean (CV%)” value ([1]; single oral dose 120 mg) of the same molecule?
A: The value was 3828.3 (20.6) h*ng mL^−1.

Q: And the “C max, mean (CV%)” value ([1]; single oral dose 120 mg)?
A: The value was 727.8 (20.0) ng mL^−1.

Q: And the “t max, median (range)” value ([1]; single oral dose 120 mg)?
A: Its value is 1.50 (1.00–1.50) h.

Q: What about the “t ½z, mean (CV%)” value ([1]; single oral dose 120 mg) of the same molecule?
A: The value was 5.188 (9.9) h.

Q: What about the “AUC0–24, mean (CV%)” value ([1]; single oral dose 160 mg) of the same molecule?
A: Its value is 4350.0 (31.0) h*ng mL^−1.

Q: And the “AUC0–∞, mean (CV%)” value ([1]; single oral dose 160 mg)?
A: The value was 4466.8 (31.7) h*ng mL^−1.

Q: What about the “C max, mean (CV%)” value ([1]; single oral dose 160 mg) of the same molecule?
A: The value was 796.3 (36.2) ng mL^−1.

Q: What about the “t max, median (range)” value ([1]; single oral dose 160 mg) of the same molecule?
A: Its value is 1.25 (1.00–2.00) h.

Q: And the “t ½z, mean (CV%)” value ([1]; single oral dose 160 mg)?
A: Its value is 4.847 (14.1) h.

Q: What about the renal clearance [2, 7] of the same molecule?
A: Its renal clearance is 5.12 to 7.81 L/h.

Q: And the renal excretion [2, 7]?
A: The renal excretion was 15.45–20.06%.

Q: And the “Aet, mean (CV%)” value ([2]; 20 mg q.d., Day 1)?
A: Its value is 2.858 (25.1) mg.

Q: What about the “CLR, mean (CV%)” value ([2]; 20 mg q.d., Day 1) of the same molecule?
A: Its value is 5.813 (16.4) L h^−1.

Q: What about the “fe,t, mean (CV%)” value ([2]; 20 mg q.d., Day 1) of the same molecule?
A: Its value is 14.283 (25.1) %.

Q: And the “Aet, mean (CV%)” value ([2]; 20 mg q.d., Day 10)?
A: The value was 3.090 (28.4) mg.

Q: And the “CLR, mean (CV%)” value ([2]; 20 mg q.d., Day 10)?
A: The value was 5.120 (38.2) L h^−1.

Q: What about the “fe,t, mean (CV%)” value ([2]; 20 mg q.d., Day 10) of the same molecule?
A: Its value is 15.453 (28.4) %.

Q: And the “Aet, mean (CV%)” value ([2]; 60 mg q.d., Day 1)?
A: Its value is 11.423 (28.4) mg.

Q: What about the “CLR, mean (CV%)” value ([2]; 60 mg q.d., Day 1) of the same molecule?
A: Its value is 8.365 (41.5) L h^−1.

Q: What about the “fe,t, mean (CV%)” value ([2]; 60 mg q.d., Day 1) of the same molecule?
A: The value was 19.050 (28.4) %.

Q: What about the “Aet, mean (CV%)” value ([2]; 60 mg q.d., Day 10) of the same molecule?
A: Its value is 11.087 (31.1) mg.

Q: And the “CLR, mean (CV%)” value ([2]; 60 mg q.d., Day 10)?
A: Its value is 6.740 (25.1) L h^−1.

Q: What about the “fe,t, mean (CV%)” value ([2]; 60 mg q.d., Day 10) of the same molecule?
A: Its value is 18.475 (31.1) %.

Q: What about the “Aet, mean (CV%)” value ([2]; 160 mg q.d., Day 1) of the same molecule?
A: Its value is 28.500 (11.0) mg.

Q: What about the “CLR, mean (CV%)” value ([2]; 160 mg q.d., Day 1) of the same molecule?
A: Its value is 7.583 (4.9) L h^−1.

Q: And the “fe,t, mean (CV%)” value ([2]; 160 mg q.d., Day 1)?
A: The value was 17.800 (11.0) %.

Q: And the “Aet, mean (CV%)” value ([2]; 160 mg q.d., Day 10)?
A: The value was 32.067 (37.3) mg.

Q: What about the “CLR, mean (CV%)” value ([2]; 160 mg q.d., Day 10) of the same molecule?
A: Its value is 7.807 (32.7) L h^−1.

Q: What about the “fe,t, mean (CV%)” value ([2]; 160 mg q.d., Day 10) of the same molecule?
A: Its value is 20.060 (37.2) %.

Q: And the “semen parameters or serum hormone levels” value ([3]; 23 male participants)?
A: Its value is “no clinically relevant changes”.

Q: What about the “laboratory test results, vital signs or electrocardiogram readings” value ([3]; Study 1001) of the same molecule?
A: The value was “No clinically significant changes”.

Q: And the “nausea, most common TAK‐418‐related TEAE” value ([3]; Study 1001)?
A: Its value is “reported in one participant administered TAK‐418 15 mg and another administered TAK‐418 40 mg”.

Q: And the “serious AEs, suicidal ideation/behaviour, deaths” value ([3]; Study 1001)?
A: The value was “no serious AEs (SAEs), suicidal ideation/behaviour or deaths were reported”.

Q: What about the testicular pain ([3]; one at 15 mg (unrelated), one at 40 mg (study‐drug related)) of the same molecule?
A: The testicular pain was “two men given TAK‐418 reported testicular pain”.

Q: And the “participants reporting TEAEs” value ([3]; single dose 5–60 mg while fasting, 13 participants)?
A: Its value is 43%.

Q: And the “severity of TEAEs” value ([3]; single dose up to 60 mg)?
A: Its value is “mild”.

Q: And the “upper respiratory tract infection (most common TEAE)” value ([3]; single dose, n = 3)?
A: The value was 10%.

Q: And the “mean C max in CSF” value ([4]; Day 10, CV% 24.7)?
A: The value was 85.20 ng mL^ −1.

Q: What about the “mean AUC0–24 in CSF” value ([4]; Day 10, CV% 26.5) of the same molecule?
A: The value was 611.0 ng·h/mL.

Q: And the toxicology findings [5]?
A: The toxicology findings was “testicular findings in a single species”.

Q: And the “t ½z” value ([6]; healthy volunteers, across both studies and doses)?
A: Its value is 3.13 to 5.36 h.

Q: And the “AUC0–24, mean (CV%)” value ([6]; single oral dose 5 mg)?
A: The value was 89.3 (41.1) h*ng mL^−1.

Q: And the “AUC0–∞, mean (CV%)” value ([6]; single oral dose 5 mg)?
A: The value was 92.2 (43.3) h*ng mL^−1.

Q: What about the “t max, median (range)” value ([6]; single oral dose 5 mg) of the same molecule?
A: Its value is 1.00 (0.98–1.02) h.

Q: And the “t ½z, mean (CV%)” value ([6]; single oral dose 5 mg)?
A: The value was 3.133 (14.8) h.

Q: And the “AUC0–24, mean (CV%)” value ([6]; single oral dose 15 mg)?
A: Its value is 295.8 (21.5) h*ng mL^−1.

Q: And the “AUC0–∞, mean (CV%)” value ([6]; single oral dose 15 mg)?
A: Its value is 302.2 (21.8) h*ng mL^−1.

Q: And the “t max, median (range)” value ([6]; single oral dose 15 mg)?
A: Its value is 1.00 (1.00–2.00) h.

Q: What about the “t ½z, mean (CV%)” value ([6]; single oral dose 15 mg) of the same molecule?
A: The value was 4.375 (9.0) h.

Q: And the “AUC0–24, mean (CV%)” value ([6]; single oral dose 30 mg, fasted)?
A: Its value is 646.3 (7.9) h*ng mL^−1.

Q: And the “AUC0–∞, mean (CV%)” value ([6]; single oral dose 30 mg, fasted)?
A: The value was 661.3 (7.9) h*ng mL^−1.

Q: What about the “t max, median (range)” value ([6]; single oral dose 30 mg, fasted) of the same molecule?
A: Its value is 1.00 (0.50–1.00) h.

Q: And the “t ½z, mean (CV%)” value ([6]; single oral dose 30 mg, fasted)?
A: Its value is 4.772 (11.0) h.

Q: What about the “AUC0–24, mean (CV%)” value ([6]; single oral dose 40 mg) of the same molecule?
A: The value was 690.2 (24.0) h*ng mL^−1.

Q: What about the “AUC0–∞, mean (CV%)” value ([6]; single oral dose 40 mg) of the same molecule?
A: Its value is 700.0 (24.5) h*ng mL^−1.

Q: What about the “t max, median (range)” value ([6]; single oral dose 40 mg) of the same molecule?
A: Its value is 1.25 (1.00–1.52) h.
